Experimental data from ChEMBL document CHEMBL1140407, “Design and synthesis of tricyclic corticotropin-releasing factor-1 antagonists” (J Med Chem, 2005).

target: T1, Corticotropin-releasing factor receptor 1 (Homo sapiens, UniProt P34998); assay: Binding affinity for human corticotropin releasing factor receptor 1 expressed in LtK- cells using [125I]sauvagine; type: cell-based; conditions: not given
T1 sequence (P34998 whole entry): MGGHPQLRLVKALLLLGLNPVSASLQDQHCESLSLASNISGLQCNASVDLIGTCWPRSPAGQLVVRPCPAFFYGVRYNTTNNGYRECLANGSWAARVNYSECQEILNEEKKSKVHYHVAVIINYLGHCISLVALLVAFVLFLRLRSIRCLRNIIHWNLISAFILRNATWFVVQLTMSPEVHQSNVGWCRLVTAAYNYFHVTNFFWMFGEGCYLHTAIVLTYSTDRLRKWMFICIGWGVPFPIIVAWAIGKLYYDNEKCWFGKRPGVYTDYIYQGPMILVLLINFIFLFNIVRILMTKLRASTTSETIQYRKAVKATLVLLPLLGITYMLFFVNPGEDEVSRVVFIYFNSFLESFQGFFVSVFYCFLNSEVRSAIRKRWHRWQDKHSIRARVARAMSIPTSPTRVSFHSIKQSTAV
Method in brief: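 Buffer: DPBS with 10 mM MgCl2 and 2 mM EGTA, pH 7.4. Competitor 10 pM to 1 µM, run in duplicate, 2 h at room temperature. Bound ligand separated by vacuum filtration and counted by gamma counter. Nonspecific binding taken with excess unlabeled sauvagine. Ki from nonlinear curve fitting.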

SMILES	Ki
CC[C@@H]1Cn2nc(-c3ccc(Cl)cc3Cl)c3nc(C)cc(c32)N1CC1CC1	126 nM
CC[C@H]1Cn2nc(-c3ccc(C(=O)OC)cc3Cl)c3nc(C)cc(c32)N1CC1CC1	158 nM
CC[C@H]1Cn2nc(-c3ccc(Cl)cc3C)c3nc(C)cc(c32)N1CC1CC1	7.94 nM
CC[C@H]1Cn2nc(-c3ccc(Cl)cc3Cl)c3nc(C)cc(c32)N1CC1CCC1	20 nM
CCCCN(CC)c1nc(C)nc2c1c(C)c(C)n2-c1c(C)cc(C)cc1C [ANTALARMIN]	2.51 nM
CC[C@H]1Cn2nc(-c3ccc(Cl)cc3C(F)(F)F)c3nc(C)cc(c32)N1CC1CC1	20 nM
CC[C@H]1Cn2nc(-c3ccc(Cl)cc3Cl)c3nc(C)cc(c32)N1CC(C)C	15.8 nM
CCC[C@H]1Cn2nc(-c3ccc(Cl)cc3Cl)c3nc(C)cc(c32)N1CC1CC1	3.98 nM
CCCN1c2cc(C)nc3c(-c4ccc(Cl)cc4Cl)nn(c23)C[C@@H]1CC	31.6 nM
CC[C@H]1Cn2nc(-c3ccc(C)cc3Cl)c3nc(C)cc(c32)N1CC1CC1	6.31 nM
Cc1cc2c3c(n1)c(-c1ccc(Cl)cc1Cl)nn3C[C@H](C(C)C)N2CC1CC1	5.01 nM
CC[C@H]1Cn2nc(-c3ccc(Cl)cc3Cl)c3nc(C)cc(c32)N1Cc1ccccc1	158 nM
Cc1cc2c3c(n1)c(-c1ccc(Cl)cc1Cl)nn3CCN2CC1CC1	79.4 nM
Cc1cc2c3c(n1)c(-c1ccc(Cl)cc1Cl)nn3CCN2C(C)C	79.4 nM
CCC(CC)N1CCn2nc(-c3ccc(Cl)cc3Cl)c3nc(C)cc1c32	3.98 nM
Cc1cc2c3c(n1)c(-c1ccc(Cl)cc1Cl)nn3CCN2CC(C)C	398 nM
CC[C@H]1Cn2nc(-c3ccc(C)cc3C)c3nc(C)cc(c32)N1CC1CC1	12.6 nM
CC[C@H]1Cn2nc(-c3ccc(OC)cc3C(F)(F)F)c3nc(C)cc(c32)N1CC1CC1	7.94 nM
CC[C@H]1Cn2nc(-c3ccc(Cl)cc3Cl)c3nc(C)cc(c32)N1	794 nM

SMILES	Ki
CCCCC(CCCC)N1CCn2nc(-c3ccc(Cl)cc3Cl)c3nc(C)cc1c32	5.01 nM
CC[C@H]1Cn2nc(-c3ccc(F)cc3Cl)c3nc(C)cc(c32)N1CC1CC1	12.6 nM
CCCC(CCC)N1CCn2nc(-c3ccc(Cl)cc3Cl)c3nc(C)cc1c32	5.01 nM
CC[C@H]1Cn2nc(-c3ccc(C(F)(F)F)cc3C(F)(F)F)c3nc(C)cc(c32)N1CC1CC1	7.94 nM
CCC(COC)N1CCn2nc(-c3ccc(Cl)cc3Cl)c3nc(C)cc1c32 (centres undefined)	63.1 nM
CC[C@H]1Cn2nc(-c3ccc(Cl)cc3OC)c3nc(C)cc(c32)N1CC1CC1	25.1 nM
Cc1cc2c3c(n1)c(-c1ccc(Cl)cc1Cl)nn3C[C@H](c1ccccc1)N2CC1CC1	10 nM
CC[C@H]1Cn2nc(-c3ccc(Cl)cc3Cl)c3nc(C)cc(c32)N1CC	63.1 nM
CC[C@H]1Cn2nc(-c3ccc(OC)cc3Cl)c3nc(C)cc(c32)N1CC1CC1	3.98 nM
CC[C@H]1Cn2nc(-c3ccc(OC)cc3C)c3nc(C)cc(c32)N1CC1CC1	10 nM
Cc1cc2c3c(n1)c(-c1ccc(Cl)cc1Cl)nn3C[C@H](C)N2CC1CC1	7.94 nM
Cc1cc2c3c(n1)c(-c1ccc(Cl)cc1Cl)nn3CCN2C1CCCCC1	158 nM
CC[C@H]1Cn2nc(-c3ccc(C(F)(F)F)cc3Cl)c3nc(C)cc(c32)N1CC1CC1	3.98 nM
CC[C@H]1Cn2nc(-c3ccc(Cl)cc3Cl)c3nc(C)cc(c32)N1CCOC	50.1 nM
CC[C@H]1Cn2nc(-c3ccc(C(C)C)cc3C(F)(F)F)c3nc(C)cc(c32)N1CC1CC1	7.94 nM
CCCCN1c2cc(C)nc3c(-c4ccc(Cl)cc4Cl)nn(c23)C[C@@H]1CC	6.31 nM
CCCN(CC1CC1)c1cc(C)nc2c(-c3ccc(Cl)cc3Cl)nn(C)c12	1.58 nM
CC[C@H]1Cn2nc(-c3ccc(Cl)cc3F)c3nc(C)cc(c32)N1CC1CC1	50.1 nM

species: Rattus norvegicus; assay: In vitro Inhibition of CRF-stimulated ACTH release in rat anterior pituitary cells, upon 9 min incubation at 37 degree C; type: functional, cell-based; conditions: Pituitary gland cell, 4 h, in the assay text read “4 h incubation” for “9 min incubation”
Method in brief: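 Pituitaries from 7-week-old female Sprague Dawley rats digested with collagenase (1.5 h, 37 °C), then neuraminidase (9 min, 37 °C). Cells cultured 2-3 days in 3% FCS/BBM-T at 40,000 cells/well. Antagonist (1 pM to 1 µM) added with 0.5 nM r/hCRF in BBM-T for 4 h at 37 °C. Medium ACTH measured by RIA.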

SMILES	IC50
CC[C@H]1Cn2nc(-c3ccc(Cl)cc3Cl)c3nc(C)cc(c32)N1CC1CC1	126 nM

target: T1, Corticotropin-releasing factor receptor 1; assay: In vitro inhibition of CRF-stimulated cAMP production in cell membranes expressing human CRF1 receptor; type: functional, cell-based; conditions: in the assay text read “whole cells” for “cell membranes”
Method in brief: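 Live whole L-hCRF1 cells (LtK- cells expressing human CRF1 receptor) were plated at 100 000 cells/well the day before and washed with DPBS. Buffer was DMEM without phenol red with 1 mM IBMX. CRF plus antagonist at various concentrations were added for 30 min at 37 °C in 5% CO2. Total cAMP was read by chemiluminescent immunoassay and IC50 was obtained by nonlinear curve fitting.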

SMILES	IC50
CC[C@H]1Cn2nc(-c3ccc(Cl)cc3Cl)c3nc(C)cc(c32)N1CC1CC1	79.4 nM
